Test results from ChEMBL document CHEMBL1150169, “Fatty acid synthase inhibitors from plants: isolation, structure elucidation, and SAR studies” (J Nat Prod, 2002).
≈ marks a conversion by molar mass, not a printed value.

Assays:
Cryptococcus neoformans = experiment: Antifungal activity against Cryptococcus neoformans ATCC 90113; assay type: functional, organism-based
[1] = Inhibition of Saccharomyces cerevisiae fatty acid synthase
How it was run: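 Yeast FAS semipurified by 50% ammonium sulfate precipitation of lysate (pH 6.6 phosphate, EDTA, DTT, protease inhibitors), dialyzed, and diluted to 250 mOD/min/mL. Samples preincubated with enzyme 30 min at room temperature, then mixed 1:1 with mix of 1 mM malonyl CoA and NADPH, 40 µM acetyl CoA, and 2 mM DTT. A340 read kinetically; rate over initial 2 min. IC50 from dose-response curves.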

Candida albicans = experiment: Antifungal activity against Candida albicans ATCC 90028; assay type: functional, organism-based

SMILES	IC50 (Cryptococcus neoformans)	IC50 [1]	IC50 (Candida albicans)
COc1ccc(-c2cc(=O)c3c(O)cc(O)cc3o2)cc1-c1c(OC)cc(O)c2c(=O)cc(-c3ccc(O)cc3)oc12	> 50 µg/mL	49 µg/mL (≈ 86.5 µM)	> 50 µg/mL
O=c1cc(-c2ccc(Cl)cc2)oc2ccc(Br)cc12	> 50 µg/mL	> 50 µg/mL	> 50 µg/mL
C=C(C)C(O)Cc1c(O)ccc(C(=O)/C=C/c2ccc(O)cc2)c1O (stereo unspecified)	50 µg/mL (≈ 147 µM)	46 µg/mL (≈ 135 µM)	20 µg/mL (≈ 58.8 µM)
CC1(C)CC[C@]2(C(=O)O)CC[C@]3(C)C(=CC[C@@H]4[C@@]5(C)C[C@@H](O)[C@H](O)[C@@](C)(COC(=O)c6cc(O)c(O)c(O)c6)[C@@H]5[C@H](O)C[C@]43C)[C@@H]2C1	> 50 µg/mL	> 50 µg/mL	> 50 µg/mL
O=Cc1cc(-c2coc3cc(O)cc(O)c3c2=O)ccc1O	> 50 µg/mL	2.3 µg/mL (≈ 7.71 µM)	> 50 µg/mL
O=c1cc(-c2ccc(Cl)cc2)oc2c(Br)cc(Br)cc12	> 50 µg/mL	> 50 µg/mL	> 50 µg/mL
COc1cc2c(=O)oc3c(OC)c(O[C@@H]4O[C@H](CO)[C@@H](O)[C@H](O)[C@H]4O)cc4c(=O)oc(c1OC)c2c34	> 50 µg/mL	> 50 µg/mL	> 50 µg/mL
Cc1cc2oc(-c3ccccc3)cc(=O)c2cc1Cl	> 50 µg/mL	> 50 µg/mL	> 50 µg/mL
COc1cc(O)c(C(=O)CCc2ccccc2)c(O)c1	> 50 µg/mL	> 50 µg/mL	> 50 µg/mL
Oc1cc(O)c2c(c1)O[C@H](c1ccc(O)c(O)c1)[C@H](O)C2 [(-)-EPICATECHIN]	> 50 µg/mL	> 50 µg/mL	> 50 µg/mL
COc1c(O)cc(CC2(O)Oc3cc(O)cc(O)c3C2=O)cc1O (stereo unspecified) [AMARONOL B]	> 50 µg/mL	> 50 µg/mL	> 50 µg/mL
CC1(C)CC[C@]2(C(=O)O)CC[C@]3(C)C(=CC[C@@H]4[C@@]5(C)C[C@@H](O)[C@H](O)[C@@](C)(CO)[C@@H]5CC[C@]43C)[C@@H]2C1 [ARJUNOLIC ACID]	20 µg/mL (≈ 40.9 µM)	27.5 µg/mL (≈ 56.3 µM)	> 50 µg/mL
COc1cc2oc(-c3ccccc3)cc(=O)c2c(OC)c1OC [BAICALEIN TRIMETHYL ETHER]	> 50 µg/mL	> 50 µg/mL	> 50 µg/mL
C=C(C)[C@@H]1CC[C@]2(C(=O)O)CC[C@]3(C)[C@H](CC[C@@H]4[C@@]5(C)CC[C@H](O)C(C)(C)[C@@H]5CC[C@]43C)[C@@H]12 [BETULINIC ACID]	> 50 µg/mL	> 50 µg/mL	> 50 µg/mL
C/C=C/C/C=C/CCC(=O)[C@H]1O[C@H]1C(N)=O [CERULENIN]	0.15 µg/mL (≈ 0.672 µM)	0.15 µg/mL (≈ 0.672 µM)	0.4 µg/mL (≈ 1.79 µM)
O=C(O)C[C@@H]1C(=O)O[C@H]2[C@@H]3OC(=O)c4cc(O)c(O)c(O)c4-c4c(cc(O)c(O)c4O)C(=O)OC[C@H]2O[C@@H](OC(=O)c2cc(O)c(O)c(O)c2)[C@@H]3OC(=O)c2cc(O)c(O)c3c2[C@H]1[C@H](O)C(=O)O3 [CHEBULAGIC ACID]	> 50 µg/mL	> 50 µg/mL	> 50 µg/mL
C[C@@H]1O[C@@H](Oc2cc3c(=O)oc4c(O)c(O)cc5c(=O)oc(c2O)c3c45)[C@H](O)[C@H](O)[C@H]1O [ESCHWEILENOL C]	> 50 µg/mL	7.5 µg/mL (≈ 16.7 µM)	> 50 µg/mL
COc1cc(-c2cc(=O)c3c(O)c(OC)c(OC)c(OC)c3o2)cc(OC)c1OC [GARDENIN]	> 50 µg/mL	> 50 µg/mL	> 50 µg/mL
O=c1c(-c2ccc(O)cc2)coc2cc(O)cc(O)c12 [GENISTEIN]	> 50 µg/mL	> 50 µg/mL	> 50 µg/mL
O=c1c(O)c(-c2ccc(O)cc2)oc2cc(O)cc(O)c12 [KAEMPFEROL]	> 50 µg/mL	50 µg/mL (≈ 175 µM)	> 50 µg/mL
O=c1cc(-c2ccc(O)c(O)c2)oc2cc(O)cc(O)c12 [LUTEOLIN]	> 50 µg/mL	9 µg/mL (≈ 31.4 µM)	> 50 µg/mL
O=c1c(O)c(-c2cc(O)c(O)c(O)c2)oc2cc(O)cc(O)c12 [MYRICETIN]	> 50 µg/mL	15 µg/mL (≈ 47.1 µM)	> 50 µg/mL
O=C1C[C@@H](c2ccc(O)cc2)Oc2cc(O)cc(O)c21 [NARINGENIN]	> 50 µg/mL	> 50 µg/mL	> 50 µg/mL
COc1c(O[C@@H]2O[C@H](CO)[C@@H](O)[C@H](O)[C@H]2O)cc2c(=O)oc3c4c(cc5c(=O)oc1c2c35)OCO4 [NYSSOSIDE]	> 50 µg/mL	> 50 µg/mL	> 50 µg/mL
O=C(OC[C@H]1O[C@@H](OC(=O)c2cc(O)c(O)c(O)c2)[C@H](OC(=O)c2cc(O)c(O)c(O)c2)[C@@H](OC(=O)c2cc(O)c(O)c(O)c2)[C@@H]1OC(=O)c1cc(O)c(O)c(O)c1)c1cc(O)c(O)c(O)c1 [PENTAGALLOYL GLUCOSE]	> 50 µg/mL	2.8 µg/mL (≈ 2.98 µM)	> 50 µg/mL
O=c1c(O)c(-c2ccc(O)c(O)c2)oc2cc(O)cc(O)c12 [QUERCETIN]	> 50 µg/mL	12 µg/mL (≈ 39.7 µM)	> 50 µg/mL

Results, then the compound that gave them:

IC50 (Cryptococcus neoformans)	IC50 [1]	IC50 (Candida albicans)	SMILES
> 50 µg/mL	> 50 µg/mL	> 50 µg/mL	Cc1c(-c2ccccc2)oc2c(C(=O)O)cccc2c1=O
> 50 µg/mL	50 µg/mL (≈ 185 µM)	> 50 µg/mL	O=c1c(-c2ccc(O)cc2)coc2cc(O)c(O)cc12
> 50 µg/mL	> 50 µg/mL	> 50 µg/mL	Cc1ccc2oc(-c3ccc(Cl)cc3)cc(=O)c2c1
> 50 µg/mL	> 50 µg/mL	> 50 µg/mL	O=c1cc(-c2ccccc2)oc2c(Br)cc(Br)cc12
> 50 µg/mL	> 50 µg/mL	> 50 µg/mL	O=C1c2c(O)cc(O)cc2OC(c2ccc(O)cc2O)C1O (stereo unspecified)
> 50 µg/mL	23 µg/mL (≈ 40 µM)	> 50 µg/mL	O=C1c2c(O)cc(O)c(C3C(=O)c4c(O)cc(O)cc4OC3c3ccc(O)cc3)c2OC(c2ccc(O)c(O)c2)C1O (stereo unspecified)
> 50 µg/mL	> 50 µg/mL	> 50 µg/mL	C=C(C)C(O)Cc1cc(-c2coc3cc(O)cc(O)c3c2=O)ccc1O (stereo unspecified)
> 50 µg/mL	30 µg/mL (≈ 53.9 µM)	> 50 µg/mL	O=C1c2c(O)cc(O)cc2OC(c2ccc(O)cc2)C1c1c(O)cc(O)c2c(=O)cc(-c3ccc(O)c(O)c3)oc12 (stereo unspecified)
> 50 µg/mL	> 50 µg/mL	> 50 µg/mL	CC1(C)C=Cc2c(cc3occ(-c4ccc(O)cc4)c(=O)c3c2O)O1 [ALPINUMISOFLAVONE]
> 50 µg/mL	> 50 µg/mL	> 50 µg/mL	O=C1c2c(O)cc(O)cc2OC1(O)Cc1cc(O)c(O)c(O)c1 (stereo unspecified) [AMARANOL A]
> 50 µg/mL	7 µg/mL (≈ 13 µM)	> 50 µg/mL	O=c1cc(-c2ccc(O)c(-c3c(O)cc(O)c4c(=O)cc(-c5ccc(O)cc5)oc34)c2)oc2cc(O)cc(O)c12 [AMENTOFLAVONE]
20 µg/mL (≈ 74 µM)	37.5 µg/mL (≈ 139 µM)	> 50 µg/mL	O=c1cc(-c2ccc(O)cc2)oc2cc(O)cc(O)c12 [APIGENIN]
> 50 µg/mL	> 50 µg/mL	> 50 µg/mL	COc1cc(O)c(C(=O)CCc2ccc(O)cc2)c(O)c1 [ASEBOGENIN]
> 50 µg/mL	25 µg/mL (≈ 92.5 µM)	6 µg/mL (≈ 22.2 µM)	O=c1cc(-c2ccccc2)oc2cc(O)c(O)c(O)c12 [BAICALEIN]
> 50 µg/mL	> 50 µg/mL	> 50 µg/mL	O=C(O)[C@H]1O[C@@H](Oc2cc3oc(-c4ccccc4)cc(=O)c3c(O)c2O)[C@H](O)[C@@H](O)[C@@H]1O [BAICALIN]
> 50 µg/mL	> 50 µg/mL	> 50 µg/mL	COc1ccc(-c2coc3cc(O)cc(O)c3c2=O)cc1 [BIOCHANIN]
> 50 µg/mL	> 50 µg/mL	> 50 µg/mL	O=C(O)C[C@H]1C(=O)O[C@H]2[C@H](OC(=O)c3cc(O)c(O)c(O)c3)[C@@H](OC(=O)c3cc(O)c(O)c4c3[C@H]1[C@H](O)C(=O)O4)[C@H](OC(=O)c1cc(O)c(O)c(O)c1)O[C@@H]2COC(=O)c1cc(O)c(O)c(O)c1 [CHEBULINIC ACID]
> 50 µg/mL	> 50 µg/mL	> 50 µg/mL	CC1(C)CC[C@]2(C(=O)O[C@@H]3O[C@H](CO)[C@@H](O)[C@H](O)[C@H]3O)CC[C@]3(C)C(=CC[C@@H]4[C@@]5(C)C[C@@H](O)[C@H](O)[C@@](C)(CO)[C@@H]5[C@H](O)C[C@]43C)[C@@H]2C1 [CHEBULOSIDE II]
5.5 µg/mL (≈ 18.2 µM)	20 µg/mL (≈ 66.2 µM)	> 50 µg/mL	O=c1oc2c(O)c(O)cc3c(=O)oc4c(O)c(O)cc1c4c23 [ELLAGIC ACID]
> 50 µg/mL	> 50 µg/mL	> 50 µg/mL	O=c1c(O)c(-c2ccc(O)c(O)c2)oc2cc(O)ccc12 [FISETIN]
> 50 µg/mL	> 50 µg/mL	> 50 µg/mL	O=C1CC(c2ccccc2)Oc2ccccc21 (stereo unspecified) [FLAVANONE]
> 50 µg/mL	50 µg/mL (≈ 176 µM)	> 50 µg/mL	COc1ccc(-c2coc3cc(O)c(O)cc3c2=O)cc1 [FORMONETIN]
> 50 µg/mL	> 50 µg/mL	> 50 µg/mL	O=c1c(O)c(-c2ccccc2)oc2cc(O)cc(O)c12 [GALANGIN]
45 µg/mL (≈ 139 µM)	> 50 µg/mL	2 µg/mL (≈ 6.17 µM)	CC(C)=CCc1c(O)ccc(C(=O)/C=C/c2ccc(O)cc2)c1O [ISOBAVACHALCONE]
> 50 µg/mL	> 50 µg/mL	> 50 µg/mL	O=c1c(-c2ccc(O)c(O)c2)coc2cc(O)cc(O)c12 [OROBOL]
30 µg/mL (≈ 49.1 µM)	> 50 µg/mL	> 50 µg/mL	C[C@@H]1O[C@@H](OC[C@H]2O[C@@H](Oc3c(-c4ccc(O)c(O)c4)oc4cc(O)cc(O)c4c3=O)[C@H](O)[C@@H](O)[C@@H]2O)[C@H](O)[C@H](O)[C@H]1O [RUTIN]
